Active and inactive are the calls of the source. The calls are words filed in the database; no cut-off is given here.
How the values were obtained:
Type in all cases: functional
HBL-100 = assay: Antiproliferative activity against human HBL100 cells after 48 hrs by SRB assay; settings: HBL-100, 48 h
Procedure, shortened: (§1)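 Cells grown in RPMI 1640 with 5% heat-inactivated FCS and 2 mM L-glutamine. Seeded per well at 20,000 (WiDr), 15,000 (T-47D) or 10,000 (HeLa, SW1573, HBL-100). Dosing started the day after plating, in triplicate at 1–100 µM, with 0.25% DMSO as the vehicle control. After 48 h, TCA fixation, SRB staining and OD at 492 nm. Percentage growth calculated against untreated cells from OD at T0 and end, using NCI formulas.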

SW1573 = assay: Antiproliferative activity against human SW1573 cells after 48 hrs by SRB assay; settings: SW1573, 48 h; procedure, shortened: as §1
T47D = assay: Antiproliferative activity against human T47D cells after 48 hrs by SRB assay; procedure, shortened: as §1
HeLa = assay: Antiproliferative activity against human HeLa cells after 48 hrs by SRB assay; procedure, shortened: as §1
WiDr = assay: Antiproliferative activity against human WiDr cells after 48 hrs by SRB assay; procedure, shortened: as §1

Row | SMILES | GI50 (SW1573) | GI50 (T47D) | GI50 (HeLa) | GI50 (HBL-100) | GI50 (WiDr)
1 | CC1=CC[C@H]2C(C)(C)CCC[C@]2(C)[C@@]12CC[C@@](C)(CC(=O)O)O2 | 49 µM | 69 µM | 60 µM | 46 µM | 57 µM
2 | CC1=CC[C@H]2C(C)(C)CCC[C@]2(C)[C@@]12CC[C@@](C)(C/C=C(\C)CO)O2 | 18 µM | 15 µM | 16 µM | 16 µM | 19 µM
3 | COC(=O)C[C@]1(C)CC[C@@]2(O1)C(C)=CC[C@H]1C(C)(C)CCC[C@@]12C | 18 µM | 19 µM | 16 µM | 17 µM | 23 µM
4 | CC1=CC[C@H]2C(C)(C)CCC[C@]2(C)[C@@]12CC[C@@](C)(C/C=C/CO)O2 | 17 µM | 17 µM | 18 µM | 17 µM | 17 µM
5 | CC1=CC[C@H]2C(C)(C)CCC[C@]2(C)[C@@]12CC[C@@](C)(C[C@@H]1O[C@H]1CO)O2 | 18 µM | 16 µM | 17 µM | 16 µM | 19 µM
6 | CC1=CC[C@H]2C(C)(C)CCC[C@]2(C)[C@@]12CC[C@@](C)(CCN=[N+]=[N-])O2 | > 100 µM | > 100 µM | > 100 µM | > 100 µM | > 100 µM
7 | CC1=CC[C@H]2C(C)(C)CCC[C@]2(C)[C@@]12CC[C@@](C)(C[C@H]1O[C@@H]1CO)O2 | 18 µM | 15 µM | 17 µM | 16 µM | 17 µM
8 | C#Cc1cccc(-c2cn(CC[C@]3(C)CC[C@@]4(O3)C(C)=CC[C@H]3C(C)(C)CCC[C@@]34C)nn2)c1 | > 100 µM | > 100 µM | > 100 µM | > 100 µM | > 100 µM
9 | CC[C@@]1(O)C(=O)OCc2c1cc1n(c2=O)Cc2cc3ccccc3nc2-1 [CAMPTOTHECIN] | 0.25 µM | 2 µM | 0.6 µM | 0.23 µM | 1.8 µM
10 | CC1=CC[C@H]2C(C)(C)CCC[C@]2(C)[C@@]12CC[C@@](C)(CCO)O2 | 19 µM | 16 µM | 17 µM | 17 µM | 21 µM
11 | CC1=CC[C@H]2C(C)(C)CCC[C@]2(C)[C@@]12CC[C@@](C)(CCOC(=O)NCc1cn(CC[C@]3(C)CC[C@@]4(O3)C(C)=CC[C@H]3C(C)(C)CCC[C@@]34C)nn1)O2 | > 100 µM | > 100 µM | > 100 µM | > 100 µM | > 100 µM
12 | CCOC(=O)/C(C)=C/C[C@]1(C)CC[C@@]2(O1)C(C)=CC[C@H]1C(C)(C)CCC[C@@]12C | 20 µM | 32 µM | 18 µM | 17 µM | 37 µM
13 | CC1=CC[C@H]2C(C)(C)CCC[C@]2(C)[C@@]12CC[C@@](C)(CCn1cc(COc3cccc(OCc4cn(CC[C@]5(C)CC[C@@]6(O5)C(C)=CC[C@H]5C(C)(C)CCC[C@@]56C)nn4)c3)nn1)O2 | > 100 µM | > 100 µM | > 100 µM | > 100 µM | > 100 µM
14 | CCOC(=O)/C=C/C[C@]1(C)CC[C@@]2(O1)C(C)=CC[C@H]1C(C)(C)CCC[C@@]12C | 18 µM | 32 µM | 19 µM | 16 µM | 35 µM
15 | CC1=CC[C@H]2C(C)(C)CC[C@H](O)[C@]2(C)[C@@]12CC[C@@](C)(CC(=O)O)O2 | > 72 µM | > 100 µM | > 100 µM | > 100 µM | > 100 µM

Second part, led by results:

Row | GI50 (SW1573) | GI50 (T47D) | GI50 (HeLa) | SMILES | GI50 (HBL-100) | GI50 (WiDr)
16 | 17 µM | 26 µM | 17 µM | CC1=CC[C@H]2C(C)(C)CCC[C@]2(C)[C@@]12CC[C@@](C)(CC=O)O2 | 14 µM | 15 µM
17 | 17 µM | 17 µM | 18 µM | CC1=CC[C@H]2C(C)(C)CCC[C@]2(C)[C@@]12CC[C@@](C)(CCOC(=O)n1ccnc1)O2 | 16 µM | 13 µM
18 | 5.1 µM | 31 µM | 11 µM | CC1=CC[C@H]2C(C)(C)CCC[C@]2(C)[C@@]12CC[C@@](C)(CC(=O)N(Cc1ccccc1)C(C)(C)C(=O)Nc1c(C)cccc1C)O2 | 8.9 µM | 38 µM
19 | 11 µM | 3.9 µM | 5.3 µM | CC1=CC[C@H]2C(C)(C)CCC[C@]2(C)[C@@]12CC[C@@](C)(CC(=O)N(Cc1ccccc1)C(C)(C)C(=O)NC(C)(C)C)O2 | 4.6 µM | 12 µM
20 | 13 µM | 16 µM | 14 µM | C#CCNC(=O)OCC[C@]1(C)CC[C@@]2(O1)C(C)=CC[C@H]1C(C)(C)CCC[C@@]12C | 14 µM | 12 µM
21 | 3 µM | 4.3 µM | 2.7 µM | CC1=CC[C@H]2C(C)(C)CCC[C@]2(C)[C@@]12CC[C@@](C)(CCn1cc(CCCCc3cn(CC[C@]4(C)CC[C@@]5(O4)C(C)=CC[C@H]4C(C)(C)CCC[C@@]45C)nn3)nn1)O2 | 2.9 µM | 
22 | 5.8 µM | 5.3 µM | 5.7 µM | CC1=CC[C@H]2C(C)(C)CCC[C@]2(C)[C@@]12CC[C@@](C)(CC(=O)N(c1ccccc1)C(C)(C)C(=O)NC(C)(C)C)O2 | 5.4 µM | 6.8 µM
23 | 11 µM | 17 µM | 17 µM | CC1=CC[C@H]2C(C)(C)CCC[C@]2(C)[C@@]12CC[C@@](C)(CCn1cc(C[C@]3(C)CC[C@@]4(O3)C(C)=CC[C@H]3C(C)(C)CCC[C@@]34C)nn1)O2 | 9.3 µM | inactive
24 | 14 µM | 40 µM | 30 µM | CC1=CC[C@H]2C(C)(C)CCC[C@]2(C)[C@@]12CC[C@@](C)(CC(=O)N(Cc1ccccc1)C(C)(C)C(=O)NC(C)(C)C(C)(C)C)O2 | 10 µM | 49 µM
25 | 1.2 µM | 1.9 µM | 1.6 µM | CC1=CC[C@H]2C(C)(C)CCC[C@]2(C)[C@@]12CC[C@@](C)(CC(=O)N(Cc1ccccc1)C(C)(C)C(=O)NCc1ccccc1)O2 | 0.95 µM | 1.8 µM
26 | 15 µM | 28 µM | 16 µM | C#CC[C@]1(C)CC[C@@]2(O1)C(C)=CC[C@H]1C(C)(C)CCC[C@@]12C | 17 µM | 4.8 µM
27 | 3.6 µM | 4.4 µM | 4.7 µM | CC1=CC[C@H]2C(C)(C)CCC[C@]2(C)[C@@]12CC[C@@](C)(CC(=O)N(Cc1ccccc1)C(C)(C)C(=O)NC1CCCCC1)O2 | 3.7 µM | 5.1 µM
28 | 5.9 µM | 21 µM | 22 µM | CC1=CC[C@H]2C(C)(C)CCC[C@]2(C)[C@@]12CC[C@@](C)(CC(=O)N(c1ccccc1)C(C)(C)C(=O)Nc1c(C)cccc1C)O2 | 8.7 µM | 37 µM
29 | 15 µM | 44 µM | 25 µM | CCCCCCCCCCc1cn(CC[C@]2(C)CC[C@@]3(O2)C(C)=CC[C@H]2C(C)(C)CCC[C@@]23C)nn1 | 16 µM | 15 µM
30 | 8 µM | 4.3 µM | 7.8 µM | CC1=CC[C@H]2C(C)(C)CCC[C@]2(C)[C@@]12CC[C@@](C)(CCOC(=O)NCCCN(C)C)O2 | 6.1 µM | 1.4 µM
31 | 1.8 µM | 3 µM | 2.9 µM | CCCCNC(=O)C(C)(C)N(Cc1ccccc1)C(=O)C[C@]1(C)CC[C@@]2(O1)C(C)=CC[C@H]1C(C)(C)CCC[C@@]12C | 1.9 µM | 3.1 µM
32 | 16 µM | 19 µM | 18 µM | CC1=CC[C@H]2C(C)(C)CCC[C@]2(C)[C@@]12CC[C@@](C)(CC(=O)N(Cc1ccccc1)C(C)(C)C(=O)NCCN1CCOCC1)O2 | 16 µM | 12 µM
